Data as given in ChEMBL document CHEMBL1123371, “5-HT1 and 5-HT2 binding characteristics of some quipazine analogues” (J Med Chem, 1986).
The source made the active and inactive calls. The rule behind the calls is not given here.

Legend:
[1] = Displacement of [3H]5-HT from 5-hydroxytryptamine 1 receptor of rat cortical membrane homogenates
[2] = biological target: Serotonin 2 (5-HT2) receptor (Rattus norvegicus, UniProt P30994+P08909+P14842); test: Displacement of [3H]ketanserin from 5-hydroxytryptamine 2 receptor of rat cortical membrane homogenates
Rattus norvegicus [3] = test: Compound was evaluated in stimulus generalization test using animals trained to discriminate DOM from saline, and the drug appropriate responding at dose of 2.0 mg/kg; Not responding; type: functional, organism-based; parameters: dose 2 mg/kg
In short: (§1)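 Male Sprague-Dawley rats (n = 10) trained to discriminate 1.0 mg/kg DOM HCl from saline on a two-lever operant task, VI 15-s food reinforcement. Test doses were given ip in random order, 15 min pre-session, with at least three training sessions between tests. Responding was scored in a 2.5-min extinction session. Rats with fewer than five total responses were counted as disrupted.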

Rattus norvegicus [4] = test: Compound was evaluated in stimulus generalization test using animals trained to discriminate DOM from saline, and the mean responses per min at dose of 0.1 mg/kg; type: functional; in short: as §1
Rattus norvegicus [5] = test: Compound was evaluated in stimulus generalization test using animals trained to discriminate DOM from saline, and the drug appropriate responding at dose of 0.5 mg/kg; Not responding; type: functional, organism-based; parameters: dose 0.5 mg/kg; in short: as §1
Rattus norvegicus [6] = test: Compound was evaluated in stimulus generalization test using animals trained to discriminate DOM from saline, and the drug appropriate responding at dose of 0.3 mg/kg; Not responding; type: functional, organism-based; parameters: dose 0.3 mg/kg; in short: as §1
Rattus norvegicus [7] = test: Compound was evaluated in stimulus generalization test using animals trained to discriminate DOM from saline, and the drug appropriate responding at dose of 0.05 mg/kg; type: functional; in short: as §1
Rattus norvegicus [8] = test: Compound was evaluated in stimulus generalization test using animals trained to discriminate DOM from saline, and the drug appropriate responding at dose of 0.1 mg/kg; type: functional; in short: as §1
Rattus norvegicus [9] = test: Compound was evaluated in stimulus generalization test using animals trained to discriminate DOM from saline, and the mean responses per min at dose of 0.05 mg/kg; type: functional; in short: as §1

In the case of `COc1cccc2ccc(N)nc12`, the Ki [1] is reported as 10400 nM and the Ki [2] is reported as 35000 nM.
`c1ccc2nc(N3CCCCC3)ccc2c1` showed a Ki [1] greater than 100000 nM and a Ki [2] greater than 150000 nM.
With `COc1cccc2ccc(N3CCN(C)CC3)nc12` the Ki [1] was 1900 nM and the Ki [2] was 1200 nM.
With `c1ccc(N2CCNCC2)cc1` [PHENYLPIPERAZINE] the Ki [1] was 135 nM, the Drug responding (Rattus norvegicus [3]) was “inactive” and the Ki [2] was 2100 nM. For the same compound, the Mean response/min (Rattus norvegicus [4]) was 11.9, the Drug responding (Rattus norvegicus [5]) was “inactive” and the Drug responding (Rattus norvegicus [6]) was “inactive”. It also gave a Drug responding (Rattus norvegicus [7]) of 7%, a Drug responding (Rattus norvegicus [8]) of 8% and a Mean response/min (Rattus norvegicus [9]) of 13.1.
